This passage reports Activity and IC50 results from ChEMBL document CHEMBL1144837, “Antimitotic and antiproliferative activities of chalcones: forward structure-activity relationship” (J Med Chem, 2008).

The subject of test [1] is K562. Put plainly: Cell cycle arrest in human K562 cells assessed as accumulation at G2/M phase at 10 uM after 24 hrs by flow cytometry. The class given is functional. The procedure, abridged: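 K562 cells exposed 24 h at 10 µM, then stained with propidium iodide at 4 °C overnight and analysed by flow cytometry. After doublets and aggregates were excluded on an FL2-area/FL2-width plot, cells were assigned to G0/G1, S and G2/M, and the G2/M fraction was scored.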

The subject of another test is L1210. Put plainly: Cytotoxicity against mouse L1210 cells after 24 hrs by MTT assay. It counts as functional, cell-based. As to conditions: L1210, 24 h. The method in brief:
(§1)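 MTT viability assay: exponentially growing cells were seeded at 3 × 10^3 cells/well and held 24 h before drug addition. Formazan was dissolved in isopropanol and read by absorbance relative to untreated wells. IC50 is the concentration giving 50% growth loss against a control-cell standard curve after 24 h incubation. Run in triplicate, at least three separate experiments.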
Background: Formazan colour is commonly taken as a measure of viable cells.

A further test deals with HCT-116. Put plainly: Cytotoxicity against human HCT116 cells after 24 hrs by MTT assay. It counts as functional, cell-based. Conditions: HCT-116, 24 h. The method in brief:
as §1

In test [2] the test system is K562. Put plainly: Cytotoxicity against human K562 cells after 24 hrs by MTT assay. It counts as functional, cell-based. As to conditions: K562, 24 h. The method in brief: as §1
The next test concerns RL. Put plainly: Cytotoxicity against human RL cells after 24 hrs by MTT assay. It counts as functional, cell-based. The method in brief: as §1
Another test concerns SW48. Put plainly: Cytotoxicity against human SW48 cells after 24 hrs by MTT assay. The class given is functional, cell-based. As to conditions: SW48, 24 h. The procedure, abridged: as §1
For the next test, the system named is CCRF-CEM. Put plainly: Cytotoxicity against human CEM cells after 24 hrs by MTT assay. It counts as functional, cell-based. The procedure, abridged:
as §1

A further test deals with N2a. Put plainly: Cytotoxicity against mouse N2A cells after 24 hrs by MTT assay. It counts as functional, cell-based. The procedure, abridged:
as §1

Test [3] in a line: Cytotoxicity against human Messa cells after 24 hrs by MTT assay. It counts as functional, cell-based. Conditions: MES-SA. The method in brief: as §1
The next test deals with NIH3T3. Put plainly: Cytotoxicity against mouse NIH3T3 cells after 24 hrs by MTT assay. As to conditions: NIH3T3, 24 h. It counts as functional, cell-based. The method in brief: as §1
Test [4] is described as follows: Cytotoxicity against human HNO150 cells after 24 hrs by MTT assay. Conditions: HNO150, 24 h. The class given is functional, cell-based. The method in brief: as §1
The subject of the next test is MCF7. Put plainly: Cytotoxicity against human MCF7 cells after 24 hrs by MTT assay. It counts as functional, cell-based. As to conditions: MCF7, 24 h. The procedure, abridged:
as §1

For the compound `COc1ccc(/C=C/C(=O)c2ccc(OC)cc2OC)c(OC)c1`, in the test on K562 [1], the Activity is 25%.

Turning to `O=C(/C=C/c1c(Cl)cccc1Cl)c1ccccc1`, the Activity with K562 [1] was found to be 28%.

As for `COc1ccc(C(=O)/C=C/c2ccccc2Cl)c(OC)c1`, the Activity with K562 [1] was 42%.

Consider `COc1cc(O)c(C(=O)/C=C/c2ccccc2Cl)c(OC)c1`, for which the Activity in the test on K562 [1] was 43%.

As to `COc1cc(O)c(C(=O)/C=C/c2ccccc2OC)c(OC)c1`, the Activity with K562 [1] came out at 41%.

For the compound `CCOc1cc(OCC)c(/C=C/C(=O)c2c(OCC)cc(OCC)cc2OCC)c(OCC)c1`, in the test on K562 [1], the Activity was determined as 18%.

`COc1ccc(C(=O)/C=C/c2cc(OC)c(OC)cc2OC)c(O)c1`: the Activity in the test with K562 [1] was determined as 15%.

On to `COc1ccc(C(=O)/C=C/c2c(Cl)cccc2OC)c(O)c1`, for which the Activity in the test with K562 [1] is recorded as 45%.

As to `COc1ccc(/C=C/C(=O)c2c(OC)cccc2OC)c(OC)c1`, the Activity in the test on K562 [1] is recorded as 22%.

For `CCOc1cccc(OCC)c1C(=O)/C=C/c1c(OC)cc(OC)cc1OC`, the Activity in the test on K562 [1] is listed as 10%.

`COc1cccc(OC)c1C(=O)/C=C/c1c(C)cc(C)cc1C`: the Activity in the test on K562 [1] amounted to 23%.

For the compound `COc1cccc(OC)c1C(=O)/C=C/c1c(OC)c(F)c(OC)c(F)c1OC`, in the test on K562 [1], the Activity came to 46%.

In the case of `COc1cccc(OC)c1C(=O)/C=C/c1cccc(F)c1`, the Activity in the test with K562 [1] was 27%.

As to `COc1cccc(OC)c1C(=O)/C=C/c1cccc(Cl)c1`, the Activity in the test with K562 [1] worked out at 19%.

For `COc1ccc(C(=O)/C=C/c2c(OC)cc(OC)cc2OC)c(O)c1`, the Activity in the test with K562 [1] worked out at 19%.

With `COc1cccc(/C=C/C(=O)c2c(OC)cccc2OC)c1`, in the test with K562 [1], the Activity was determined as 29%.

For the compound `COc1cc(O)c(C(=O)/C=C/c2c(Cl)cccc2Cl)c(OC)c1`, the Activity in the test with K562 [1] is 26%.

Regarding `COc1cc(OC)c(C(=O)/C=C/c2c(OC)cccc2OC)c(OC)c1`, in the test with K562 [1], the Activity amounted to 64%.

In the case of `COc1ccc(/C=C/C(=O)c2c(OC)cc(OC)cc2OC)c(OC)c1`, the Activity in the test on K562 [1] amounted to 15%.

With `COc1ccc(C(=O)/C=C/c2cccc(F)c2)c(OC)c1`, the Activity in the test on K562 [1] was 32%.

For orientation: IC50 means the concentration that inhibits the measured activity by half. For `COc1cc(OC)c(/C=C/C(=O)c2c(OC)cccc2OC)c(OC)c1`, the 50% inhibitory concentration (IC50) with L1210 amounted to 7 µM; in the test with HCT-116, 450 nM; in the test on K562 [2] it was 50 µM; in the test with RL it was 800 nM; in the test on SW48 it was 250 nM; in the test on CCRF-CEM it was 650 nM. The IC50 in the test on N2a was found to be 2.2 µM; in test [3], 1000 nM; with NIH3T3, 30 µM; in test [4], 1.3 µM; in the test on MCF7, 60 µM. Besides, the Activity with K562 [1] is 84%.

Regarding `COc1cccc(OC)c1C(=O)/C=C/c1c(Cl)cccc1Cl`, the Activity in the test with K562 [1] was 39%.

With `COc1ccc(C(=O)/C=C/c2cccc(F)c2)c(O)c1`, in the test on K562 [1], the Activity is given as 40%.

On to `COc1cccc(OC)c1C(=O)/C=C/c1ccc(C(F)(F)F)cc1`, for which the Activity with K562 [1] came to 23%.

Regarding `COc1cccc(OC)c1C(=O)/C=C/c1ccccc1Cl`, in the test with K562 [1], the Activity amounted to 23%.

Consider `COc1cccc(/C=C/C(=O)c2ccc(OC)cc2O)c1`, for which, in the test with K562 [1], the Activity was 26%.

As for `COc1ccc(C(=O)/C=C/c2cc(OC)ccc2OC)c(O)c1`, the Activity in the test on K562 [1] came to 32%.

With `COc1ccc(C(=O)/C=C/c2ccc(OC)cc2OC)c(O)c1`, the Activity in the test with K562 [1] came to 18%.

On to `COc1cc(O)c(C(=O)/C=C/c2cccc(F)c2)c(OC)c1`, for which the Activity with K562 [1] worked out at 48%.

Turning to `COc1cc(O)c(C(=O)/C=C/c2c(OC)cccc2OC)c(OC)c1`, the Activity in the test with K562 [1] came out at 12%.

As to `COc1cccc(OC)c1/C=C/C(=O)c1c(OC)cccc1OC`, the IC50 in the test on L1210 stood at 34 µM; in the test on HCT-116 it was 9000 nM; with K562 [2], 80 µM; in the test with RL it was 40000 nM; in the test on SW48, 10000 nM; in the test on CCRF-CEM, 6000 nM. For the same compound, the IC50 in the test with N2a amounted to 55 µM; in test [3] it was 10000 nM; with NIH3T3, 60 µM; in test [4] it was 62 µM; in the test on MCF7 it was 75 µM. Further, the Activity in the test on K562 [1] is recorded as 78%.

As to `COc1ccc(C(=O)/C=C/c2cccc(OC)c2OC)c(O)c1`, the Activity with K562 [1] was 22%.

As for `COc1ccc(C(=O)/C=C/c2cc(OC)c(OC)c(OC)c2)c(O)c1`, the Activity in the test on K562 [1] is recorded as 20%.

With `COc1cc(OC)c(/C=C/C(=O)c2c(OC)cc(N)cc2OC)c(OC)c1`, the Activity with K562 [1] is 74%.

As to `COc1cccc(OC)c1/C=C/C(=O)c1ccccc1`, the Activity in the test with K562 [1] is on record as 34%.

Regarding `COc1ccc(C(=O)/C=C/c2ccc(OC)c(OC)c2)c(O)c1`, the Activity with K562 [1] was 18%.

Consider `COc1cc(/C=C/C(=O)c2c(OC)cccc2OC)cc(OC)c1OC`, for which the Activity in the test on K562 [1] is recorded as 25%.

Take `COc1ccc(/C=C/C(=O)c2c(OC)cccc2OC)c(OC)c1OC`: in the test with K562 [1], the Activity is 19%.

Turning to `COc1cc(OC)c(OC)cc1/C=C/C(=O)c1c(OC)cccc1OC`, the Activity with K562 [1] was determined as 49%.

For `COc1ccc(C(=O)/C=C/c2c(OC)cccc2OC)c(O)c1`, the Activity in the test on K562 [1] stood at 18%.

With `COc1cccc(OC)c1C(=O)/C=C/c1ccccc1`, the Activity in the test on K562 [1] is on record as 45%.

On to `COc1cc(/C=C/C(=O)c2c(O)cc(OC)cc2OC)cc(OC)c1`, for which the Activity in the test with K562 [1] amounted to 11%.

Turning to `COc1ccc(C(=O)/C=C/c2ccccc2Cl)c(O)c1`, the Activity in the test on K562 [1] turned out to be 67%.

Consider `COc1ccc(C(=O)/C=C/c2ccc(OC)c(OC)c2OC)c(O)c1`, for which, in the test on K562 [1], the Activity worked out at 20%.

Turning to `CCOc1ccc(/C=C/C(=O)c2c(OCC)cccc2OCC)c(OCC)c1`, the Activity in the test on K562 [1] worked out at 11%.

As for `COc1ccc(C(=O)/C=C/c2c(F)cccc2Cl)c(O)c1`, the Activity with K562 [1] was determined as 19%.

For the compound `COc1cccc(/C=C/C(=O)c2c(O)cc(OC)cc2OC)c1`, the Activity in the test with K562 [1] is 52%.

For the compound `COc1ccc(C(=O)/C=C/c2ccc(Cl)cc2)c(O)c1`, the Activity in the test with K562 [1] is 10%.

Consider `COc1cc(O)c(C(=O)/C=C/c2ccc3c(c2)OCO3)c(OC)c1`, for which, in the test with K562 [1], the Activity was found to be 13%.

In the case of `CCOc1cc(OCC)c(/C=C/C(=O)c2c(OC)cccc2OC)c(OCC)c1`, the Activity in the test on K562 [1] amounted to 12%.

Turning to `COc1cccc(OC)c1C(=O)/C=C/c1ccccc1F`, the Activity with K562 [1] is recorded as 38%.

On to `COc1cc(/C=C/C(=O)c2ccc(OC)cc2O)cc(OC)c1`, for which the Activity with K562 [1] was 40%.

Turning to `CCOc1cccc(OCC)c1C(=O)/C=C/c1c(OC)cccc1OC`, the Activity in the test with K562 [1] was found to be 14%.

As to `COc1cc(OC)c(/C=C/C(=O)c2c(OC)cc(OC)cc2OC)c(OC)c1`, the half-inhibitory concentration (IC50) was found to be 8.5 µM with L1210; 1000 nM with HCT-116; 50 µM with K562 [2]; 900 nM in the test on RL; 800 nM in the test with SW48; 1900 nM in the test with CCRF-CEM. Also, the IC50 in the test on N2a was 4 µM; in test [3], 2200 nM; in the test with NIH3T3, 30 µM; in [4] it was 10 µM; in the test on MCF7, 52 µM. Moreover, the Activity with K562 [1] was determined as 86%.

`COc1ccccc1/C=C/C(=O)c1c(OC)cccc1OC`: the Activity in the test with K562 [1] came to 18%.

`COc1cc(OC)c(/C=C/C(=O)c2ccc(Cl)c(Cl)c2)c(OC)c1`: the Activity in the test on K562 [1] stood at 30%.

Regarding `COc1ccc(C(=O)/C=C/c2c(OC)cc(OC)cc2OC)c(OC)c1` (stereo in doubt; 3), in the test on K562 [1], the Activity turned out to be 86%.

`COc1ccc(C(=O)/C=C/c2c(OC)cc(OC)cc2OC)c(OC)c1` (stereo in doubt; 52): the Activity in the test on K562 [1] amounted to 72%.

Turning to `COc1cc(O)c(C(=O)/C=C/c2ccccc2)c(OC)c1` [FLAVOKAWAIN B], the Activity in the test on K562 [1] is 28%.

Regarding `CC[C@]1(O)C[C@H]2CN(CCc3c([nH]c4ccccc34)[C@@](C(=O)OC)(c3cc4c(cc3OC)N(C=O)[C@H]3[C@@](O)(C(=O)OC)[C@H](OC(C)=O)[C@]5(CC)C=CCN6CC[C@]43[C@@H]65)C2)C1` [VINCRISTINE], in the test with K562 [1], the Activity is 72%.
